Calls of active or inactive are those of the source. The calls are words filed in the database; no cut-off is given here.
Assays:
[1] = test system: HEK293; assay: Cytotoxicity against human HEK293 cells expressing human NOD1 assessed as reduction in metabolic activity at 20 uM incubated for 18 hrs by MTS assay; format: ADME, cell-based; conditions: hek293, 18 h
Summary of the method: (§1)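 HEK-Blue NOD1 or NOD2 cells seeded at 1 × 10^4 cells/well in triplicate. Treated 18 h with 20 µM compound or 0.1% DMSO vehicle. Metabolic activity read by MTS (CellTiter 96 AQueous One) and expressed relative to vehicle control. Mean ± SD of three biological replicates.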

[2] = molecular target: T1, Nucleotide-binding oligomerization domain-containing protein 2 (Homo sapiens, UniProt Q9HC29); assay: Antagonist activity at NOD2 in human PBMC assessed as reduction in MDP-induced TNF-alpha secretion at 20 uM preincubated for 1 hr followed by MDP stimulation and measured after 18 hrs by flow cytometric analysis; format: tissue-based; conditions: filed as antagonist, time 19.0 hrs
Summary of the method: (§2)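 Human PBMCs from healthy donors, Ficoll density-gradient isolated, 1 × 10^6 cells in RPMI 1640 with 10% heat-inactivated FBS. Pre-treated 1 h with 20 µM compound, then 2 µM MDP. Supernatants taken at 18 h and stored at −80 °C. Cytokines quantified by flow cytometric bead array (Th1/Th2 panel) against recombinant standards, in pg/mL. Mean ± SD from two representative experiments.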

[3] = test system: THP-1; assay: Antagonist activity at NOD2/TLR4 in human THP-1 cells assessed as reduction in MDP/LPS-induced TNF-alpha secretion at 20 uM preincubated for 1 hr followed by MDP/LPS stimulation and measured after 20 hrs by ELISA; format: cell-based; conditions: filed as antagonist, time 21.0 hrs
Summary of the method: (§3)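 Synergy setting in THP-1 cells: 1 h pre-treatment with 20 µM compound, then 10 µM MDP or C12-iE-DAP plus 1 ng/mL E. coli O127:B8 LPS for 20 h. Supernatant TNF-α by sandwich ELISA, detection limit 4 pg/mL. DMSO vehicle ≤0.2%. Duplicates from three independent experiments, mean ± SD, Dunnett test against agonist+LPS-treated cells.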

[4] = test system: THP-1; assay: Antagonist activity at NOD in human THP-1 cells assessed as increase in TNF-alpha secretion at 20 uM; format: cell-based
Summary of the method: (§4)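 THP-1 cells at 10^6 cells/mL in RPMI 1640 with 10% heat-inactivated FCS, passages 3–12, exposed to 20 µM compound alone (no NOD agonist). IL-8 and TNF-α in cell-free supernatants measured by sandwich ELISA, reported in pg/mL. Detection limits were 15.6 pg/mL for IL-8 and 4 pg/mL for TNF-α. DMSO vehicle control, not above 0.2% final.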

[5] = molecular target: T2, Nucleotide-binding oligomerization domain-containing protein 1 (Homo sapiens, UniProt Q9Y239); assay: Antagonist activity at human NOD1 expressed in HEK293 cells assessed as reduction in C12-iE-DAP-induced NF-kappaB activation preincubated for 1 hr followed by C12-iE-DAP stimulation and measured after 18 hrs by SEAP reporter gene based spectrophotometric analysis; format: cell-based
T2 sequence (Q9Y239 whole entry): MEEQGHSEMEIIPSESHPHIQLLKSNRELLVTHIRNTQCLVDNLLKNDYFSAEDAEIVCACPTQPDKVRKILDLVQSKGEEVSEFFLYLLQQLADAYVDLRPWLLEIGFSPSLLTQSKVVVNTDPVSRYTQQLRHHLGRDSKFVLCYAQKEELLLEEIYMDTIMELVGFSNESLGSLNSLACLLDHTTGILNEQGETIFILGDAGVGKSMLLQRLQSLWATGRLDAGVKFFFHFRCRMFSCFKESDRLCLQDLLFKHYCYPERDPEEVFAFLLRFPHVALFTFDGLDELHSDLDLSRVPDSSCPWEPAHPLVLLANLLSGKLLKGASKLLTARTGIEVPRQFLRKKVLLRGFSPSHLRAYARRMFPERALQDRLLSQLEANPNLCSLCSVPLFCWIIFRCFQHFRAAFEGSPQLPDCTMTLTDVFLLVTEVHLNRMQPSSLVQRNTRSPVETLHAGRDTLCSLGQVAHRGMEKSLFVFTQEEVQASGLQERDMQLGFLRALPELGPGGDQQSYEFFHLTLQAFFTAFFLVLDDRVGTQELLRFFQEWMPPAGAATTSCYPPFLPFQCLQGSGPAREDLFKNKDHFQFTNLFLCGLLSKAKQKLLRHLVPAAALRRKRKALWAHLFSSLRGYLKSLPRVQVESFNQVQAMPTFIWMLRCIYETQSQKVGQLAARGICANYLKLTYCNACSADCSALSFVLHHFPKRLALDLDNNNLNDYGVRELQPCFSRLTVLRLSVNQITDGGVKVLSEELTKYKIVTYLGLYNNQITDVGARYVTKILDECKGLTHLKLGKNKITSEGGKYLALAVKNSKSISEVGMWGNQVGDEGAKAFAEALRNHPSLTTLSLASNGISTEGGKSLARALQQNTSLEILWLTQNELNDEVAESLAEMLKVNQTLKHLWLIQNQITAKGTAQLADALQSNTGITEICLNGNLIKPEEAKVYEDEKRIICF

[6] = test system: HEK293; assay: Cytotoxicity against human HEK293 cells expressing human NOD2 assessed as reduction in metabolic activity at 20 uM incubated for 18 hrs by MTS assay; format: ADME, cell-based; conditions: hek293, 18 h; summary of the method: as §1
[7] = test system: THP-1; assay: Antagonist activity at NOD in human THP-1 cells assessed as increase in IL-8 secretion at 20 uM; format: cell-based; summary of the method: as §4
[8] = test system: THP-1; assay: Antagonist activity at NOD1/TLR4 in human THP-1 cells assessed as reduction in C12-iE-DAP/LPS-induced TNF-alpha secretion at 20 uM preincubated for 1 hr followed by C12-iE-DAP/LPS stimulation and measured after 20 hrs by ELISA; format: cell-based; conditions: time 21.0 hrs; summary of the method: as §3
[9] = molecular target: T3, Nucleotide-binding oligomerization domain-containing protein 1 (Homo sapiens) (UniProt Q9Y239); assay: Antagonist activity at human NOD1 expressed in HEK293 cells assessed as reduction in C12-iE-DAP-induced NF-kappaB activation at 10 uM preincubated for 1 hr followed by C12-iE-DAP stimulation and measured after 18 hrs by SEAP reporter gene based spectrophotometric analysis; format: cell-based; conditions: filed as antagonist, time 19.0 hrs
T3 sequence (whole entry): T2 sequence (Q9Y239 whole entry)
Summary of the method: (§5)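 HEK-Blue NOD1 or NOD2 reporter cells (5 × 10^5 cells/mL, passages 7–12) pre-treated 1 h with 10 µM compound. Then 100 nM C12-iE-DAP (NOD1) or 2 µM MDP (NOD2) for 18 h at 37 °C, 5% CO2. Secreted SEAP read at 620 nm. DMSO ≤0.1% vehicle control. Duplicates, three biological replicates.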

[10] = molecular target: T3, Nucleotide-binding oligomerization domain-containing protein 1 (Homo sapiens); assay: Antagonist activity at NOD1 in human THP-1 cells assessed as reduction in C12-iE-DAP-induced IL-8 secretion at 20 uM preincubated for 1 hr followed by C12-iE-DAP stimulation and measured after 20 hrs by ELISA; format: cell-based; conditions: filed as antagonist, time 21.0 hrs
Summary of the method: (§6)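 THP-1 cells at 10^6 cells/mL in 24-well cultures, passages 3–12. Pre-treated 1 h with 20 µM compound, then 10 µM MDP (NOD2) or 10 µM C12-iE-DAP (NOD1) added, 20 h at 37 °C, 5% CO2. Triplicate wells, DMSO ≤0.2% as vehicle control. Supernatant IL-8 by sandwich ELISA, detection limit 15.6 pg/mL. Mean ± SD of duplicates from three independent experiments, Dunnett test.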

[11] = molecular target: T1, Nucleotide-binding oligomerization domain-containing protein 2; assay: Antagonist activity at NOD2 in human PBMC assessed as reduction in MDP-induced IL-6 secretion at 20 uM preincubated for 1 hr followed by MDP stimulation and measured after 18 hrs by flow cytometric analysis; format: tissue-based; conditions: filed as antagonist, time 19.0 hrs; summary of the method: as §2
[12] = test system: THP-1; assay: Cytotoxicity against human THP-1 cells assessed as […] dehydrogenase leakage at 20 uM incubated for 18 hrs; format: cell-based; conditions: thp-1, 18 h
Summary of the method: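 THP-1 cells treated 18 h with compound at up to 20 µM. Lactate dehydrogenase released into cell-free supernatant measured with a colorimetric kit, results given as OD.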

[13] = molecular target: T1, Nucleotide-binding oligomerization domain-containing protein 2; assay: Antagonist activity at human NOD2 expressed in HEK293 cells assessed as reduction in MDP-induced NF-kappaB activation preincubated for 1 hr followed by MDP stimulation and measured after 18 hrs by SEAP reporter gene based spectrophotometric analysis; format: cell-based; conditions: read-out: IC50
Summary of the method: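 Dose–response in HEK-Blue NOD2 and NOD1 cells (5 × 10^5 cells/mL): 1 h pre-treatment with 0.3125–20 µM antagonist, then 2 µM MDP or 100 nM C12-iE-DAP respectively, 18 h incubation. SEAP absorbance read at 620 nm. IC50 fitted by non-linear regression. Duplicates, three biological replicates, DMSO ≤0.1%.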

[14] = molecular target: T1, Nucleotide-binding oligomerization domain-containing protein 2; assay: Antagonist activity at NOD2 in human THP-1 cells assessed as reduction in MDP-induced IL-8 secretion at 20 uM preincubated for 1 hr followed by MDP stimulation and measured after 20 hrs by ELISA; format: cell-based; conditions: filed as antagonist, time 21.0 hrs; summary of the method: as §6
[15] = molecular target: T1, Nucleotide-binding oligomerization domain-containing protein 2; assay: Antagonist activity at NOD2 in human PBMC assessed as reduction in MDP-induced IL-10 secretion at 20 uM preincubated for 1 hr followed by MDP stimulation and measured after 18 hrs by flow cytometric analysis; format: tissue-based; conditions: filed as antagonist, time 19.0 hrs; summary of the method: as §2
[16] = molecular target: T1, Nucleotide-binding oligomerization domain-containing protein 2; assay: Antagonist activity at human NOD2 expressed in HEK293 cells assessed as reduction in MDP-induced NF-kappaB activation at 10 uM preincubated for 1 hr followed by MDP stimulation and measured after 18 hrs by SEAP reporter gene based spectrophotometric analysis; format: cell-based; conditions: filed as antagonist, time 19.0 hrs; summary of the method: as §5

T1 sequence (Q9HC29 whole entry, the tested form may be a part): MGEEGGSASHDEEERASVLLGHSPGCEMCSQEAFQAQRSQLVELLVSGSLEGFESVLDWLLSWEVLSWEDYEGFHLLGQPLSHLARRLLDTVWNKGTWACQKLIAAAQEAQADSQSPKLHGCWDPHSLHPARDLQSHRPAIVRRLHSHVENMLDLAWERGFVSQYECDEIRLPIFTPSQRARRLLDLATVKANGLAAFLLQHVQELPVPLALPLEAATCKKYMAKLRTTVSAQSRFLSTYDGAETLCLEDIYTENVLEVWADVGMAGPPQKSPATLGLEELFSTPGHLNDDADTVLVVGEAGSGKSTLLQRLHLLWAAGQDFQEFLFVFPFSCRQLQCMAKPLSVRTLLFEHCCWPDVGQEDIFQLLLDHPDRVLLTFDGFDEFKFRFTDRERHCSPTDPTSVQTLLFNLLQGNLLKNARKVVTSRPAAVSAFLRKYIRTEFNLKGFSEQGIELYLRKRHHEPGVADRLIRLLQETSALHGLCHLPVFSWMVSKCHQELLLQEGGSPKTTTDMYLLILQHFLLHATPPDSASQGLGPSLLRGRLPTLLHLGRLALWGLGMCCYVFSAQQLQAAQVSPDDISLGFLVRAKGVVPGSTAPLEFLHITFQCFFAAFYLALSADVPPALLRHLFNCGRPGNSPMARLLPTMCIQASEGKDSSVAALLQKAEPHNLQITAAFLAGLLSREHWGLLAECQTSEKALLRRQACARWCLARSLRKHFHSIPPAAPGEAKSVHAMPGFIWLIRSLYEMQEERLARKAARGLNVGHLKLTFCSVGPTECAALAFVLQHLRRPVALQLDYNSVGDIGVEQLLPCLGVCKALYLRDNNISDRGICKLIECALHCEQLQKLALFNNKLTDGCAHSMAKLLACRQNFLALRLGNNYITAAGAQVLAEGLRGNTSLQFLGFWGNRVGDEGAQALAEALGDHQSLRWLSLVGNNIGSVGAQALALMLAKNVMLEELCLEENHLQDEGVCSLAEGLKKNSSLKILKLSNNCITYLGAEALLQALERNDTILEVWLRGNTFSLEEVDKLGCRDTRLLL

**Q.** For `O=C(Cn1c(CCNS(=O)(=O)c2ccccc2)nc2ccccc21)Nc1ccc2c(c1)CCC2`, which Activity [1] is on record?
**A.** Its Activity is “Non-Toxic”.

**Q.** And the Activity [2]?
**A.** Its Activity is “Active”.

**Q.** What about the Activity [3] of the same compound?
**A.** Its Activity is “Active”.

**Q.** And the Activity [4]?
**A.** Its Activity is “inactive”.

**Q.** And the IC50 [5]?
**A.** The IC50 was 28.2 µM.

**Q.** And the Activity [6]?
**A.** The Activity was “Non-Toxic”.

**Q.** And the Activity [7]?
**A.** The Activity was “inactive”.

**Q.** And the Activity [8]?
**A.** The Activity was “inactive”.

**Q.** And the Activity [9]?
**A.** The Activity was “Active”.

**Q.** And the Activity [10]?
**A.** Its Activity is “Active”.

**Q.** What about the Activity [11] of the same compound?
**A.** The Activity was “Active”.

**Q.** And the Activity [12]?
**A.** Its Activity is “Non-Toxic”.

**Q.** And the IC50 [13]?
**A.** Its IC50 is 5.23 µM.

**Q.** And the Activity [14]?
**A.** Its Activity is “Active”.

**Q.** What about the Activity [15] of the same compound?
**A.** The Activity was “Active”.

**Q.** And the Activity [16]?
**A.** The Activity was “Active”.

Reference: ChEMBL document CHEMBL4765256, “Structural features and functional activities of benzimidazoles as NOD2 antagonists” (Eur J Med Chem, 2020)
